Measurements as given in ChEMBL document CHEMBL1121643, “Pyrazolo[5,1-b]quinazolin-9-ones: a new series of antiallergic agents” (1981).
Calls of active or inactive are those of the source. No cut-off for these calls is given here.

How the values were obtained:
Rattus norvegicus [1] = assay: Inhibition of passive cutaneous anaphylaxis (PCA) reaction in rats, peroral administration 5 mg/kg; type: functional; conditions: route oral
How it was run: (§1)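 Rats were sensitized by intradermal antiserum dilutions at several dorsal sites. After 48 h they were challenged iv with 1 mg ovalbumin in 1 mL saline containing 0.25% Evans blue. Drug was suspended in 1% gum tragacanth in saline and given ip or orally 10–15 min before challenge. Rats were killed 30 min later and the mean orthogonal wheal diameter was measured.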

Rattus norvegicus [2] = assay: Inhibition of passive cutaneous anaphylaxis (PCA) reaction in rats by intraperitoneal administration of 5 mg/kg; type: functional; conditions: ip; how it was run: as §1
Rattus norvegicus [3] = assay: Inhibition of the passive cutaneous anaphylaxis (PCA) reaction in rats by intravenous administration of 0.01 mg/kg; type: functional
How it was run: (§2)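 Rats were given intradermal antiserum dilutions on the back. At 48 h, drug dissolved in the challenge solution (1 mg ovalbumin, 0.25% Evans blue, 1 mL saline) was injected iv with the antigen; sodium bicarbonate in slight molar excess was used if needed. Wheal diameters were read 30 min later and plotted against antiserum concentration, with the least-squares line extrapolated to a zero-antiserum base value. Five rats per group.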

Rattus norvegicus [4] = assay: Inhibition of the passive cutaneous anaphylaxis (PCA) reaction in rats by intravenous administration of 0.1 mg/kg; type: functional; how it was run: as §2
Rattus norvegicus [5] = assay: Ability to inhibit the passive cutaneous anaphylaxis (PCA) reaction in rats by peroral administration of 1 mg/kg; type: functional; conditions: route oral; how it was run: as §1
Rattus norvegicus [6] = assay: Ability to inhibit the passive cutaneous anaphylaxis (PCA) reaction in rats by intravenous administration of 0.01 mg/kg; type: functional; how it was run: as §2
Rattus norvegicus [7] = assay: Ability to inhibit the passive cutaneous anaphylaxis (PCA) reaction in rats by intraperitoneal administration of 1 mg/kg; type: functional; conditions: ip; how it was run: as §1
Rattus norvegicus [8] = assay: Ability to inhibit the passive cutaneous anaphylaxis (PCA) reaction in rats by intravenous administration of 0.5 mg/kg; type: functional; how it was run: as §2
Rattus norvegicus [9] = assay: Ability to inhibit the passive cutaneous anaphylaxis (PCA) reaction in rats by peroral administration of 2 mg/kg; type: functional; conditions: route oral; how it was run: as §1
Rattus norvegicus [10] = assay: Ability to inhibit the passive cutaneous anaphylaxis (PCA) reaction in rats by peroral administration; Inactive; type: functional, organism-based; how it was run: as §1
Rattus norvegicus [11] = assay: Ability to inhibit the passive cutaneous anaphylaxis (PCA) reaction in rats by intravenous administration of 1.5 mg/kg; type: functional; how it was run: as §2
Rattus norvegicus [12] = assay: Ability to inhibit the passive cutaneous anaphylaxis (PCA) reaction in rats by peroral administration of 10 mg/kg; type: functional; conditions: route oral; how it was run: as §1

SMILES	inhibition in vivo at 5 mg/kg (Rattus norvegicus [1]) [%]	inhibition in vivo at 5 mg/kg (Rattus norvegicus [2]) [%]	further results
COc1cc2nc3cc(C(=O)O)nn3c(O)c2cc1OC	5	97	inhibition in vivo at 0.01 mg/kg (Rattus norvegicus [3]): 16%; inhibition in vivo at 0.1 mg/kg (Rattus norvegicus [4]): 100%
Oc1c2cc(Cl)ccc2nc2cc(-c3nn[nH]n3)nn12	1	25	–
CCOC(=O)c1cc2nc3ccccc3c(O)n2n1	0	74	–
O=C(O)c1ccc2nc3cc(C(=O)O)nn3c(O)c2c1	7	21	–
O=C(O)c1cc2nc3ccc(F)cc3c(O)n2n1	16	95	inhibition in vivo at 0.01 mg/kg (Rattus norvegicus [3]): 2%; inhibition in vivo at 0.1 mg/kg (Rattus norvegicus [4]): 62%
Nc1ccc2nc3cc(C(=O)O)nn3c(O)c2c1	16	38	–
O=C(O)c1cc2nc3ccccc3c(O)n2n1	5	100	inhibition in vivo at 1 mg/kg (Rattus norvegicus [5]): 23%; inhibition in vivo at 0.01 mg/kg (Rattus norvegicus [6]): 0%; inhibition in vivo at 0.1 mg/kg (Rattus norvegicus [4]): 54%; inhibition in vivo at 1 mg/kg (Rattus norvegicus [7]): 55%
Cc1cccc2c(O)n3nc(C(=O)O)cc3nc12	0	58	–
COc1ccc2c(c1)c(=O)n1nc(-c3nn[nH]n3)cc1n2C	0	100	inhibition in vivo at 0.5 mg/kg (Rattus norvegicus [8]): 100%
COc1ccc2nc3cc(-c4nn[nH]n4)nn3c(O)c2c1	–	87	inhibition in vivo at 1 mg/kg (Rattus norvegicus [5]): 21%
O=C(O)c1ccc2c(O)n3nc(C(=O)O)cc3nc2c1	–	74	inhibition in vivo at 0.1 mg/kg (Rattus norvegicus [4]): 56%
Cn1c2ccc(NC(=O)c3ccccc3)cc2c(=O)n2nc(C(=O)O)cc12	1	54	–
Cn1c2ccc(F)cc2c(=O)n2nc(C(=O)O)cc12	–	83	inhibition in vivo at 0.5 mg/kg (Rattus norvegicus [8]): 84%; inhibition in vivo at 2 mg/kg (Rattus norvegicus [9]): 40%
O=C(O)c1cc2nc3cccc(C(F)(F)F)c3c(O)n2n1	10	100	–
CCn1c2ccc(Cl)cc2c(=O)n2nc(C(=O)O)cc12	–	–	inhibition in vivo at 0.1 mg/kg (Rattus norvegicus [4]): 16%
COc1cccc2nc3cc(C(=O)O)nn3c(O)c12	18	62	–
O=C(O)c1cc(=O)c2c(OCC(O)COc3cccc4oc(C(=O)O)cc(=O)c34)cccc2o1 [CROMOLYN SODIUM]	–	–	inhibition (Rattus norvegicus [10]): inactive; inhibition in vivo at 1.5 mg/kg (Rattus norvegicus [11]): 50%
COc1ccc2c(c1)c(=O)n1nc(C(=O)O)cc1n2C	4	81	inhibition in vivo at 0.5 mg/kg (Rattus norvegicus [8]): 100%; inhibition in vivo at 0.01 mg/kg (Rattus norvegicus [3]): 23%
COc1cccc2c(=O)n3nc(C(=O)O)cc3n(C)c12	–	60	–
CSc1ccc2nc3cc(C(=O)Nc4nn[nH]n4)nn3c(O)c2c1	–	90	–
CCCOc1cccc2c(=O)n3nc(C(=O)O)cc3n(CCC)c12	–	72	–
Cc1ccc2nc3cc(C(=O)O)nn3c(O)c2c1	0	100	–
COc1ccc2nc3cc(C(=O)O)nn3c(O)c2c1	0	94	inhibition in vivo at 0.01 mg/kg (Rattus norvegicus [3]): 30%
CC(=O)Nc1ccc2c(c1)c(=O)n1nc(C(=O)O)cc1n2C	0	–	–
COc1ccc2nc3cc(C(=O)Nc4nn[nH]n4)nn3c(O)c2c1	–	80	inhibition in vivo at 10 mg/kg (Rattus norvegicus [12]): 43%; inhibition in vivo at 0.1 mg/kg (Rattus norvegicus [4]): 90%
O=C(Nc1nn[nH]n1)c1cc2nc3ccc(Cl)cc3c(O)n2n1	8	22	–
